Assay results taken from PubChem BioAssay.
Active and inactive are the calls of the source.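 The calls were made as follows, unless noted: active = inhibition above 20% together with a positive visual image hit; inconclusive = visual image hit but inhibition not above 20%; inactive = no visual image hit.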

Legend:
[1] = inhibitors of TNFa-induced NFkB p65 translocation, primary screen, imaging, HUVEC, MLSMR starter and 10KST1 sets (AID 438); settings: HUVEC TNFa-induced p65 nuclear translocation; cell count: measured here: nuclei count (cytotoxicity indicator), at 2.08 µM; inhibition: at 2 µM, stronger effect = higher value, 0% TNFa-plus-vehicle, 100% no-TNFa wells;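 also: compound added about 3h40 before a 20 min TNFalpha stimulation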;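 as to inhibition: signal is the nuclear over cytoplasmic p65 intensity ratio per well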
[2] = endothelial E-selectin expression blockers – imaging, HUVEC, immunofluorescence, MLSMR starter and 10KST1 sets, primary screen (AID 487;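 active = visually confirmed hit in the image check and inhibition above 20%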;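 as to inhibition: signal is fraction of cell area covered by stained E-selectin grains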;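 as to nuclei count: 100% = median nuclei count of all wells on the same plate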); settings: HUVEC TNFalpha-induced E-selectin immunofluorescence imaging, at 2 µM; inhibition: stronger effect = higher value; nuclei count: measured here: cell number, toxicity
[3] = Primary imaging screen for DUSP6 inhibitors that restore phospho-Erk in transfected HeLa cells, chemical complementation (AID 609;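 active = compounds giving at least 50% inhibition in the cell-based MKP-3 phosphatase rescue imaging test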;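 as to inhibition: phospho-Erk level distribution per well compared with pooled transfected vehicle control wells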); settings: HeLa MKP-3 transfected, phospho-Erk imaging KS statistic, at 10 µM, cells stimulated with TPA for 15 min
[4] = target: Dual specificity protein phosphatase 6 (Homo sapiens) (UniProt Q16828); assay: as above; settings: HeLa MKP-3 transfected, phospho-Erk imaging KS statistic; at 10 µM; stronger effect = higher value; cells stimulated with TPA for 15 min
[5] = target: Voltage-gated potassium channel subunit beta-2 (Rattus norvegicus) (UniProt P62483); assay: inhibitors of rat Kvbeta2 reductase activity – biochemical, NADPH fluorescence, primary screen (AID 622;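 active = fluorescence slope higher than the sample average by over 3 SD, cut at about -0.22 in these data, passing the limit was not always enough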;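 also: slope of raw intensity against log time taken from 70 to 1610 s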); settings: recombinant KvBeta, 4-cyanobenzaldehyde reduction, at 10 µM, stronger effect = higher value
[6] = target: Voltage-gated potassium channel subunit beta-2 (Rattus norvegicus) (UniProt P62483); assay: enhancers of rat Kvbeta2 NADPH turnover – biochemical, NADPH fluorescence, primary screen (AID 623;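 active = NADPH fluorescence slope more negative than the mean of all samples by about 3 SD, 99.7% confidence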;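 also: fluorescence intensity change per second fitted from 20 to 320 s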); settings: Recombinant KvBeta, NADPH fluorescence decrease slope, 10 min; at 10 µM; stronger effect = lower value
[7] = target: Muscarinic acetylcholine receptor M4 (Homo sapiens) (UniProt P08173); assay: M4-linked GIRK flux change, two-sided – cell-based, HEK293 M4/GIRK, thallium flux, BTC-AM, M4 allosteric agonist project, primary screen (AID 625;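 active = fluorescence slope after compound addition differing from the mean of all tested samples at 99.7% confidence, mostly higher but some lower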;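 also: thallium influx through GIRK channels coupled to M4 in HEK293 cells with BTC-AM dye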); settings: at 10 µM, actives lie on both sides
How it was run: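 Material: HEK293 cells with M4 receptor and GIRK channels; Times: cells overnight at 37 °C, BTC-AM loading 1 h, reads 2 min total; Technique: kinetic BTC-AM fluorescence sampled at 1 Hz, 10 s pre-addition baseline; Read-out basis: slope over 15–24 s of trace normalized to starting intensity; Controls: carbachol positive, DMSO negative.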

[8] = inhibitors of larval lipid processing in zebrafish, primary screen, whole organism, PED6 fluorescence, gall bladder and intestine (AID 686;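 active = a full or partial loss of lipid-probe fluorescence in the fish gall bladder, intestine or both, judged by eye; inactive = no fluorescence loss, or compound toxic to the fish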;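 also: larvae 5 to 7 days old with five fish per well; signal comes from phospholipase A2 cleavage of quenched PED6 carried via bile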); settings: Zebrafish larvae PED6 lipid processing, fluorescence scoring; screened at 20 µM (by protocol)
How it was run: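 Incubation: overnight exposure of larvae to compound plus PED6 / Test system: live zebrafish larvae aged 5-7 days, whole organism / Amount: 5 larvae per well / Read-out basis: visual per-well fluorescence inhibition score / Signal: visual fluorescence microscopy scoring of gall bladder, gut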

[9] = loss of swimming-algae plug formation – whole organism, Chlamydomonas reinhardtii, WT vs cilia-less mutant, absorbance, 96-well, primary screen (AID 463189;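 active = inhibition at or above 50% relative to wild type and mutant plate controls; inactive = inhibition below 50%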;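 also: 0% = wild type cc124 cells in DMSO and 100% = ciliumless bld1 mutant cells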); settings: Chlamydomonas reinhardtii gravitaxis, OD600 absorbance, 2 days; at 10 µM; stronger effect = higher value
[10] = measured here: cell density z-score
[11] = measured here: nuclear c-Myc green intensity z-score
[12] = measured here: nuclear pErk red intensity z-score, stronger effect = higher value

Sequence of Dual specificity protein phosphatase 6 (Homo sapiens) (Q16828 whole entry, looked up): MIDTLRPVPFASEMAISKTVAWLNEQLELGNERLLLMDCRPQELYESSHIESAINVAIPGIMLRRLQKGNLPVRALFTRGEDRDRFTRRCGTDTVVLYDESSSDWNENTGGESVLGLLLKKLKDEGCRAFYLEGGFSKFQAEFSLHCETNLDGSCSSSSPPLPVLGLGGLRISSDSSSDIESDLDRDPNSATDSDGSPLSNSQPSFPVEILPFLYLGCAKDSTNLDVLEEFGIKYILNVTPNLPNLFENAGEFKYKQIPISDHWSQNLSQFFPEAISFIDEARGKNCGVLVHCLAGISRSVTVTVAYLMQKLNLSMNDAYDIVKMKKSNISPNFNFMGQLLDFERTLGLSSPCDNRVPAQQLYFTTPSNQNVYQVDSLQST
Sequence of Muscarinic acetylcholine receptor M4 (Homo sapiens) (P08173 whole entry, looked up): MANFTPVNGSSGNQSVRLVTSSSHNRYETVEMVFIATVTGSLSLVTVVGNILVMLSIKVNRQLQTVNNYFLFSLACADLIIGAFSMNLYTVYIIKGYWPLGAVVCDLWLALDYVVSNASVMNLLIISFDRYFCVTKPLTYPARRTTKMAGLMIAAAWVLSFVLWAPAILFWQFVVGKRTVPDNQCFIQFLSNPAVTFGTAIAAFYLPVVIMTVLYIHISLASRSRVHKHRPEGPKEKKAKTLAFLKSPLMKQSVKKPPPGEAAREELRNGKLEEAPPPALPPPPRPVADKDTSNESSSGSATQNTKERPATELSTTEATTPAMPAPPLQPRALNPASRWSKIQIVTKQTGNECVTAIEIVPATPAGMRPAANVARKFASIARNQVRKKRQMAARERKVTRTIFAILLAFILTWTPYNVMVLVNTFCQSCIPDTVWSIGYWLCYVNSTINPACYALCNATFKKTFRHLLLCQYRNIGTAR
Sequence of Voltage-gated potassium channel subunit beta-2 (Rattus norvegicus) (P62483 whole entry, looked up): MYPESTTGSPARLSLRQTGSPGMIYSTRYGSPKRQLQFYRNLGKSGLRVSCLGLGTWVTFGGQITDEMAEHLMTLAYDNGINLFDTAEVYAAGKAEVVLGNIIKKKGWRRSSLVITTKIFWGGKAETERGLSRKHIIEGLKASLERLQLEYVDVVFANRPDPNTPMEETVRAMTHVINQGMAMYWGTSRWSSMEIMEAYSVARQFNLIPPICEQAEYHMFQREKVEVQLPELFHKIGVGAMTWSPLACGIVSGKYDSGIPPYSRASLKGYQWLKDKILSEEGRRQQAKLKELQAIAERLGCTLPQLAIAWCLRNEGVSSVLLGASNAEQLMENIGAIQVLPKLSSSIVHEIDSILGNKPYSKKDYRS

Row | Structure (SMILES) | cell count [1] | inhibition [1] | inhibition [2] | nuclei count [2] | z-score [3, 10] | z-score [3, 11] | z-score [3, 12] | inhibition [4] | fluorescence slope [5] | NADPH fluorescence slope [6] | fluorescence slope [7] | outcome [8] | inhibition [9]
1 | CCOc1ccc(C2C(C#N)=C(N)Oc3cc(C)n(CCN4CCOCC4)c(=O)c32)cc1OCC (stereo not drawn) | 556 | -10.8% (inactive) | -15.2% (inactive) | 167% | -0.219 | 1.25 | -0.841 | -10.1% (inactive) | -0.458 (inactive) | -4.1e-05 (inactive) | 0.0054 (inactive) | inactive | 7.88% (inactive)
2 | CCN(CC)CCCN1C(=O)C(=O)/C(=C(/O)c2ccc3c(c2)CC(C)O3)C1c1ccncc1 (stereo not drawn) | 613 | -2.6% (inactive) | -3.9% (inactive) | 154% | 1.2 | -0.776 | -1.04 | 19.4% (inactive) | -0.478 (inactive) | -4.1e-05 (inactive) | 0.00593 (inactive) | inactive | 17% (inactive)
3 | N#Cc1nc(-c2cccs2)oc1NCc1ccccc1 | 712 | 0.5% (inactive) | -23.3% (inactive) | 148% | 0.919 | 1.11 | 0.281 | -7.67% (inactive) | -0.329 (inactive) | -2.5e-05 (inactive) | 0.00659 (inactive) | inactive | 7.94% (inactive)
4 | COc1ccccc1-c1c(C)oc2c(CN3CCN(C)CC3)c(O)ccc2c1=O | 672 | -0.2% (inactive) | -20.6% (inactive) | 150% | 0.0584 | -0.255 | -0.66 | 14.7% (inactive) | -0.0259 (inactive) | 1.6e-05 (inactive) | 0.00509 (inactive) | inactive | -5.96% (inactive)
5 | Cc1ccc(NC(=O)CSc2nnc(-c3ccco3)c(-c3ccco3)n2)cc1 | 389 | -7.7% (inactive) | -155% (inactive) | 183% | -0.429 | -0.71 | 1.45 | -0.608% (inactive) | -0.453 (inactive) | -0.000112 (inactive) | 0.00329 (inactive) | inactive | 11.9% (inactive)
6 | Clc1ccc(-n2ncc3c(NCc4ccccn4)ncnc32)cc1 | 537 | -14.9% (inactive) | 6.6% (inactive) | 106% | -1.8 | 2.08 | -1.64 | 1.42% (inactive) | -0.374 (inactive) | 5.6e-06 (inactive) | 0.0062 (inactive) | inactive | 0.96% (inactive)
7 | COc1ccc(C(=O)Nc2ccccc2N2CCOCC2)cc1Br | 522 | -7.6% (inactive) | -11.8% (inactive) | 153% | 2.22 | -2.31 | -0.121 | 37.7% (inactive) | -0.351 (inactive) | -9.8e-06 (inactive) | 0.00733 (inactive) | inactive | 10.5% (inactive)
8 | Cc1cc2c(C)nc(Cc3ccccc3)nc2o1 | 561 | -5.5% (inactive) | -85.6% (inactive) | 149% | -0.156 | 0.673 | 0.277 | 11.9% (inactive) | -0.438 (inactive) | -7.2e-05 (inactive) | 0.00471 (inactive) | inactive | 16.9% (inactive)
9 | C#CC1CN(Cc2ccccc2)CC(C#C)N1C (stereo not drawn) | 690 | -3% (inactive) | 9% (inactive) | 156% | -0.126 | -0.517 | 1.32 | -7.67% (inactive) | -0.44 (inactive) | -3.5e-05 (inactive) | 0.00453 (inactive) | inactive | -0.669% (inactive)
10 | Cc1ccc(-c2n[nH]c(=O)c3ccccc23)cc1S(=O)(=O)NCCN1CCOCC1 | 449 | -1.8% (inactive) | -80.2% (inactive) | 160% | -0.696 | 0.423 | 0.442 | -3.95% (inactive) | -0.41 (inactive) | -4.4e-05 (inactive) | 0.00462 (inactive) | inactive | 19.7% (inactive)
11 | COc1ccc(CCn2c(=N)c(C(=O)NCc3ccco3)cc3c(=O)n4ccccc4nc32)cc1OC | 633 | -2.8% (inactive) | -94.3% (inactive) | 174% | 1.26 | -0.19 | 0.299 | 14.4% (inactive) | -0.507 (inactive) | -2.1e-05 (inactive) | 0.00335 (inactive) | inactive | -2.16% (inactive)
12 | CCOC(=O)CCNc1n[nH]c(=O)[nH]c1=O | 611 | 29.6% (active) | -2.5% (inactive) | 107% | 0.833 | 0.318 | -1.89 | 15.5% (inactive) | -0.497 (inactive) | -1.9e-05 (inactive) | 0.00518 (inactive) | inactive | -1.35% (inactive)
13 | CCOC(=O)c1c(CN2CCN(CCO)CC2)n(C)c2cc(Br)c(OC)cc12 | 380 | -7.5% (inactive) | -1.9% (inactive) | 103% | -0.09 | 0.157 | 0.909 | -2.29% (inactive) | -0.4 (inactive) | 5.8e-06 (inactive) | 0.00459 (inactive) | inactive | 26.8% (inactive)
14 | COCCCn1c2nc3ccccc3nc2c2c(=O)n(-c3ccccc3OC)c(C)nc21 | 671 | -8.6% (inactive) | -13.5% (inactive) | 185% | 0.714 | -0.748 | 0.0802 | 9.07% (inactive) | -0.442 (inactive) | -3.7e-05 (inactive) | 0.0072 (inactive) | inactive | 4.04% (inactive)
15 | CC(=O)[C@H]1[C@@H]2C(=O)N(c3cccc(Cl)c3)C(=O)[C@@H]2[C@H]2c3ccccc3C=CN21 | 652 | 0% (inactive) | 5.3% (inactive) | 144% | 0.229 | 0.26 | -0.893 | -2.47% (inactive) | -0.495 (inactive) | -3.6e-05 (inactive) | 0.00696 (inactive) | inactive | 18.1% (inactive)
16 | COc1ccc(CN(C#N)c2nc(SC)nc(N(C)C)n2)cc1 | 720 | -0.6% (inactive) | -41.4% (inactive) | 137% | 0.386 | 1.03 | 0.357 | -3.95% (inactive) | -0.451 (inactive) | -4.7e-05 (inactive) | 0.00509 (inactive) | inactive | -6.51% (inactive)
17 | Cc1ccc(-n2ncc3c(NCc4cccnc4)ncnc32)c(C)c1 | 623 | -10.1% (inactive) | 33.3% (inactive) | 103% | -0.852 | 0.459 | 0.734 | 1.42% (inactive) | -0.325 (inactive) | -4.3e-05 (inactive) | 0.00518 (inactive) | inactive | -12.1% (inactive)
18 | O=C1c2ccccc2C(=O)N1CC1c2ccccc2CCN1C(=O)N1CCOCC1 (stereo not drawn) | 775 | -4.1% (inactive) | -16.4% (inactive) | 202% | 0.51 | 1.63 | 0.969 | 1.98% (inactive) | -0.485 (inactive) | -4.9e-05 (inactive) | 0.0053 (inactive) | inactive | -3.71% (inactive)
19 | CC(C)c1nc(N2CCOCC2)c(C#N)c2c1COC(C)(C)C2 | 535 | -5.2% (inactive) | -79.8% (inactive) | 110% | 0.188 | -0.524 | -1.28 | -9.53% (inactive) | -0.424 (inactive) | 4.6e-06 (inactive) | 0.00516 (inactive) | inactive | -30% (inactive)
20 | CCCc1cc(NCCCCO)n2c(nc3ccccc32)c1C#N | 484 | -2.4% (inactive) | -67.8% (inactive) | 112% | -0.769 | -0.182 | 0.272 | 21.8% (inactive) | -0.238 (inactive) | -2.1e-05 (inactive) | 0.00464 (inactive) | inactive | 26.9% (inactive)
21 | CCCn1c(SCC#N)nc2c(c1=O)C1(CCCC1)Cc1ccccc1-2 | 547 | -1.4% (inactive) | -10.8% (inactive) | 185% | -0.545 | 0.717 | -0.241 | 3.97% (inactive) | -0.402 (inactive) | -3.9e-05 (inactive) | 0.00798 (inactive) | inactive | -14.9% (inactive)
